Legend:
[1] = target: 3',5'-cyclic-AMP phosphodiesterase 4D (Homo sapiens) (UniProt Q08499); experiment: Inhibition of PDE4D (unknown origin) at 10 uM
[2] = test system: MDCK; experiment: Apparent permeability across apical to basolateral side in MDCK cells expressing MDR1 (unknown origin); set-up: unit not given here; conditions: dog
[3] = target: Dual specificity calcium/calmodulin-dependent 3',5'-cyclic nucleotide phosphodiesterase 1C (Homo sapiens) (UniProt Q14123); experiment: Inhibition of PDE1C (unknown origin) at 10 uM
Sequence of Dual specificity calcium/calmodulin-dependent 3',5'-cyclic nucleotide phosphodiesterase 1C (Homo sapiens) (Q14123 whole entry): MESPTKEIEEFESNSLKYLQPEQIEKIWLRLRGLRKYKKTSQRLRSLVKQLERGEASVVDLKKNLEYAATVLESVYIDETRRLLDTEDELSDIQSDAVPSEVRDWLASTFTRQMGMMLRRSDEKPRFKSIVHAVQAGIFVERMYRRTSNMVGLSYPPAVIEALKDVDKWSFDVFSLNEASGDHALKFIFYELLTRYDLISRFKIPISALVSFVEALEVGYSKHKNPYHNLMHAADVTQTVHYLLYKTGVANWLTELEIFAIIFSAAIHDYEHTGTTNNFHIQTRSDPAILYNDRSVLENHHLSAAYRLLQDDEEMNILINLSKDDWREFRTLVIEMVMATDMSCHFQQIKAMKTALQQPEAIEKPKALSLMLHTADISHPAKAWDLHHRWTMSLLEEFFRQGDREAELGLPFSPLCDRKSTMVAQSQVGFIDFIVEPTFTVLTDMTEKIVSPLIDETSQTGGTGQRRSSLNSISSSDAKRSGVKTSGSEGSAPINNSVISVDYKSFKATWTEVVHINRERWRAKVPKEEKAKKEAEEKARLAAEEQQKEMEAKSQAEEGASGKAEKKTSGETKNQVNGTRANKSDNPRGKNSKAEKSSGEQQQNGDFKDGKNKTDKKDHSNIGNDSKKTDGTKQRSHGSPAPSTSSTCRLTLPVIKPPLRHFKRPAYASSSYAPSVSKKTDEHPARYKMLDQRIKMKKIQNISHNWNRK

[4] = target: cGMP-inhibited 3',5'-cyclic phosphodiesterase 3A (Homo sapiens) (UniProt Q14432); experiment: Inhibition of PDE3A (unknown origin) at 10 uM
Sequence of cGMP-inhibited 3',5'-cyclic phosphodiesterase 3A (Homo sapiens) (Q14432 whole entry): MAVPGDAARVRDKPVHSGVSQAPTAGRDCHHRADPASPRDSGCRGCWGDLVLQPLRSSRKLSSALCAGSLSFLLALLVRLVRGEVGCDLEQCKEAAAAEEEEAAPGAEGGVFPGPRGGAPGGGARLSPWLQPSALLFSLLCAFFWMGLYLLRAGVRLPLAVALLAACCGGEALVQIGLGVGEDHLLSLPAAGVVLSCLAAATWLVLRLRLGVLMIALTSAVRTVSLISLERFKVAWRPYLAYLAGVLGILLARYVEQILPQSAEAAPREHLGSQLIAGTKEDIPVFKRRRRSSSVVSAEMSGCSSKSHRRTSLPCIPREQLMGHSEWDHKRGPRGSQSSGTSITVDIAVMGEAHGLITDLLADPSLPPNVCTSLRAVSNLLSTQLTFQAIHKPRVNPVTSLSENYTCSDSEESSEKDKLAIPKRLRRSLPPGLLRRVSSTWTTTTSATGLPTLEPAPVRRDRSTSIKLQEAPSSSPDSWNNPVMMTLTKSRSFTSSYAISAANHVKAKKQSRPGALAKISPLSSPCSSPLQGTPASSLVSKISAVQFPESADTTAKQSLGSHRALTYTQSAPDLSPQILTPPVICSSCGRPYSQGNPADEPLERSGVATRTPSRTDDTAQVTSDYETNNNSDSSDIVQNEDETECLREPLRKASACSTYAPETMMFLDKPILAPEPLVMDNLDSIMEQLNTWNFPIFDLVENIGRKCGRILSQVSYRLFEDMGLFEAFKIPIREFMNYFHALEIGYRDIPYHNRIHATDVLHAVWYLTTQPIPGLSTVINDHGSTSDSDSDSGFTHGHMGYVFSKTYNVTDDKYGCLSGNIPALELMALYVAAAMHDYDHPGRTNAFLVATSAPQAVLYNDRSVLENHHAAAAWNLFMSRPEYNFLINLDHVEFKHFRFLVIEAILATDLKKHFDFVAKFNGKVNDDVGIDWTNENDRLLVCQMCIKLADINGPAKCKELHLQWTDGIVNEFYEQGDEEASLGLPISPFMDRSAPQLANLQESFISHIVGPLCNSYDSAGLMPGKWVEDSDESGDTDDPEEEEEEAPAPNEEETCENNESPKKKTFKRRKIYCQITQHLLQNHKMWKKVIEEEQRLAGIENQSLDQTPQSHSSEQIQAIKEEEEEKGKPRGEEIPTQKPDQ

[5] = target: cGMP-dependent 3',5'-cyclic phosphodiesterase (Homo sapiens) (UniProt O00408); experiment: Inhibition of PDE2A (unknown origin) at 10 uM
[6] = target: T1, cAMP and cAMP-inhibited cGMP 3',5'-cyclic phosphodiesterase 10A (Homo sapiens, UniProt Q9Y233); experiment: Inhibition of human PDE10A (amino acids 14 to 779) using [3H]-labelled cyclic nucleotide as substrate after 1 hr b beta counting
In short: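 PDE10A expressed in baculovirus-infected Sf9 cells (27 °C, harvested at 72 h), lysed in Tris/MgCl2/triton buffer and partially purified on Q sepharose. Reactions contained enzyme sufficient to convert 20–25% of substrate, 50 mM HEPES pH 7.6, 10 mM MgCl2, 0.02% Tween20, 0.1 mg/ml BSA, 3H-cAMP at 5 nM final and varying inhibitor levels. Signal was counted by Microbeta, activity was normalized to an uninhibited control (100%), and IC50 values were derived.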

[7] = target: 3',5'-cyclic-AMP phosphodiesterase 7B (Homo sapiens) (UniProt Q9NP56); experiment: Inhibition of PDE7B (unknown origin) at 10 uM
[8] = target: T1, cAMP and cAMP-inhibited cGMP 3',5'-cyclic phosphodiesterase 10A; experiment: Inhibition of PDE10A (unknown origin) at 10 uM
[9] = target: Dual 3',5'-cyclic-AMP and -GMP phosphodiesterase 11A (Homo sapiens) (UniProt Q9HCR9); experiment: Inhibition of PDE11A (unknown origin) at 2 uM
Sequence of Dual 3',5'-cyclic-AMP and -GMP phosphodiesterase 11A (Homo sapiens) (Q9HCR9 whole entry, looked up): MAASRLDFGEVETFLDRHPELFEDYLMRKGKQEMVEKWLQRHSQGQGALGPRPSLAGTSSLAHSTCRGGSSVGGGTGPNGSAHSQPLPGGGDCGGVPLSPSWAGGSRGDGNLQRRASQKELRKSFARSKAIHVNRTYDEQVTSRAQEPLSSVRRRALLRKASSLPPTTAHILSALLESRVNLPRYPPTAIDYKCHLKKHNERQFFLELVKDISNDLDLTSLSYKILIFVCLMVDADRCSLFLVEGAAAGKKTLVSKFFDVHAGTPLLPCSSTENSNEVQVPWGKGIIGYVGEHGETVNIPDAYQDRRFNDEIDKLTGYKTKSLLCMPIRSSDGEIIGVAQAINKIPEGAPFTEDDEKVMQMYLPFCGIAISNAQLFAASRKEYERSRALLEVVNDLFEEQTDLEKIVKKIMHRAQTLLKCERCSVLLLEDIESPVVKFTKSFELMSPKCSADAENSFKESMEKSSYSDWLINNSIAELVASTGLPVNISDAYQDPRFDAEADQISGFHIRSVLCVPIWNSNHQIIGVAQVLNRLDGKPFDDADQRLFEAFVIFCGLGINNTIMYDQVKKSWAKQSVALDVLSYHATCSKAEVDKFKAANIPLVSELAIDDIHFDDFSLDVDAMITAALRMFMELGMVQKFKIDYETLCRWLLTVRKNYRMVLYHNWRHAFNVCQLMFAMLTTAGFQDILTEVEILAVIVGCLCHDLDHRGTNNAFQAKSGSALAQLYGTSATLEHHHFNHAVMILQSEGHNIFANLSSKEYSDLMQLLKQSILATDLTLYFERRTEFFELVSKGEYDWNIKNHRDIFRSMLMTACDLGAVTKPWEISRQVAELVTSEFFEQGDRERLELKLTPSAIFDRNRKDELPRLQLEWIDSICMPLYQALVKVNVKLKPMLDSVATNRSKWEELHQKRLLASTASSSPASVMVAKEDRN

[10] = target: High affinity cAMP-specific and IBMX-insensitive 3',5'-cyclic phosphodiesterase 8A (Homo sapiens) (UniProt O60658); experiment: Inhibition of PDE8A (unknown origin) at 10 uM
Sequence of High affinity cAMP-specific and IBMX-insensitive 3',5'-cyclic phosphodiesterase 8A (Homo sapiens) (O60658 whole entry): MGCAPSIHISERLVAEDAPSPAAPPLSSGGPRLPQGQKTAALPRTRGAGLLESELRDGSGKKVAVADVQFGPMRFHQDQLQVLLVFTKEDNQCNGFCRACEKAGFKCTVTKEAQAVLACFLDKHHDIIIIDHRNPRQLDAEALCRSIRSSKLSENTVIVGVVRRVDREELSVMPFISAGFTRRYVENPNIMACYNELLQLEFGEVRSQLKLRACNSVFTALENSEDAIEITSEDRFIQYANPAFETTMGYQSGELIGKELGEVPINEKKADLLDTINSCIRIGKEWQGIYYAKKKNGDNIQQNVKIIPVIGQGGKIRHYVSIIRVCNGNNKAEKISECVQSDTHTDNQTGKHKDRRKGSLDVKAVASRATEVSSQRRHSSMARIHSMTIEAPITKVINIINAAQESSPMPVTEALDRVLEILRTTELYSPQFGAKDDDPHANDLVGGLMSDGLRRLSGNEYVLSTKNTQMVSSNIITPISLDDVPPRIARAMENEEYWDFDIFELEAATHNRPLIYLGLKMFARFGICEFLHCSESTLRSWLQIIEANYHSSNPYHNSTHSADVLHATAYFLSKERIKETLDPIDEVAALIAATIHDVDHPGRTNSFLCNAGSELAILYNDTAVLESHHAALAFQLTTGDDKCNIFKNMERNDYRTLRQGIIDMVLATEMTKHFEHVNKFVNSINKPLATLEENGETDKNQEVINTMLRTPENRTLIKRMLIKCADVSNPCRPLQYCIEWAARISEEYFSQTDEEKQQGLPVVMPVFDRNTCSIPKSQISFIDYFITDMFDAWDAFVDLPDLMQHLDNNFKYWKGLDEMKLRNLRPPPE

[11] = target: High affinity cGMP-specific 3',5'-cyclic phosphodiesterase 9A (Homo sapiens) (UniProt O76083); experiment: Inhibition of PDE9A (unknown origin) at 10 uM
Sequence of High affinity cGMP-specific 3',5'-cyclic phosphodiesterase 9A (Homo sapiens) (O76083 whole entry): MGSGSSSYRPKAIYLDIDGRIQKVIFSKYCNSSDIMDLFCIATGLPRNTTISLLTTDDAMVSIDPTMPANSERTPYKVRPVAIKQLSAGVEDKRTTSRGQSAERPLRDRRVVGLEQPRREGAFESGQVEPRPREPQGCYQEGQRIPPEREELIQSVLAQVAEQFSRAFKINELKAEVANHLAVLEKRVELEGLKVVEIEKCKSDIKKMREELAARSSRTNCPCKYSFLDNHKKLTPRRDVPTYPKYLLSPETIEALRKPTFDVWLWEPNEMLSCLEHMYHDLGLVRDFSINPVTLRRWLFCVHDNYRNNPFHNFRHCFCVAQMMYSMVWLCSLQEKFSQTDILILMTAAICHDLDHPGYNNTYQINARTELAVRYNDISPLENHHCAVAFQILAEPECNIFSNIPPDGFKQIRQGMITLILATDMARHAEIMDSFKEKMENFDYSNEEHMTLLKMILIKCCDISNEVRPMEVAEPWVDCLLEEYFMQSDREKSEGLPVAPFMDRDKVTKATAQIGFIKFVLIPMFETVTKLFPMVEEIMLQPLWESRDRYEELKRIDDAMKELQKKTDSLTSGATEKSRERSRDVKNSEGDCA

[12] = target: T1, cAMP and cAMP-inhibited cGMP 3',5'-cyclic phosphodiesterase 10A; experiment: Inhibition of PDE10A (unknown origin) at 2 uM
[13] = target: cGMP-specific 3',5'-cyclic phosphodiesterase (Homo sapiens) (UniProt O76074); experiment: Inhibition of PDE5A (unknown origin) at 10 uM
[14] = target: Dual 3',5'-cyclic-AMP and -GMP phosphodiesterase 11A (Homo sapiens) (UniProt Q9HCR9); experiment: Inhibition of PDE11A (unknown origin) at 10 uM

Sequence of 3',5'-cyclic-AMP phosphodiesterase 4D (Homo sapiens) (Q08499 whole entry): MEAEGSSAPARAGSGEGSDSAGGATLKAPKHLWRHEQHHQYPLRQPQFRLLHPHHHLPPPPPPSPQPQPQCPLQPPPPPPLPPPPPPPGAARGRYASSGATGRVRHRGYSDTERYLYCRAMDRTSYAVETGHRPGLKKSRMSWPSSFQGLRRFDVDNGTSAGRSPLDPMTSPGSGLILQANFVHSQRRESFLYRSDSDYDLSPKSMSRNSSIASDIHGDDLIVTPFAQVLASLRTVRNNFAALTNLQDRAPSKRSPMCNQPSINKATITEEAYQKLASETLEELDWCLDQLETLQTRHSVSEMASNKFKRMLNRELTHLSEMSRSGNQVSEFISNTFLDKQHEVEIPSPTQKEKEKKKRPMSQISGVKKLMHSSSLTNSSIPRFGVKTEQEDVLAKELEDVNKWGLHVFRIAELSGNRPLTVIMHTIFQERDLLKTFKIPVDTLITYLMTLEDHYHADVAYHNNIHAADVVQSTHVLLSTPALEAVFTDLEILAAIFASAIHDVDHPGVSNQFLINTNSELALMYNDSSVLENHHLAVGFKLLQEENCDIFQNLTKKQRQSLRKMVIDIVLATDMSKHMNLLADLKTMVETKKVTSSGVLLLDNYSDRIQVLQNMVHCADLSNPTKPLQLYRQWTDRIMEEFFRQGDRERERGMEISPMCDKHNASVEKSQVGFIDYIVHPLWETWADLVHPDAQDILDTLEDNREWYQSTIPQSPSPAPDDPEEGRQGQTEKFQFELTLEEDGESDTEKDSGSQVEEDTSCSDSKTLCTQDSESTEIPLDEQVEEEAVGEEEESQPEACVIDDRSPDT

Structure (SMILES)	inhibition [1]	Papp A-B [2]	inhibition [3]	inhibition [4]	inhibition [5]	IC50 [6]	inhibition [7]	inhibition [8]	inhibition [9]	inhibition [10]	inhibition [11]	inhibition [12]	inhibition [13]	inhibition [14]
Cc1cc2c3ccccc3cc(CCc3nc(-c4ccccc4)cn3C)n2n1	12%	3.1	-1%	20%	14%	900 nM	13%	72%	13%	17%				
CCOC(=O)c1cc2c3cccnc3cc(CCc3nc4ccccc4n3C)n2n1	24%		27%	1%	20%	1300 nM	17%			-6%	-2%	73%	38%	10%
Cc1cc2c3cnccc3cc(CCc3nc4ccccc4n3C)n2n1	15%		10%	30%	54%	480 nM	-3%			46%	15%	79%	39%	1%
Cc1cc2c3ccncc3cc(CCc3nc(-c4ccccc4)cn3C)n2n1	68%	11.7	24%	49%	17%	40 nM	53%	102%	37%	37%	12%		59%	
Cc1cc2c3cccnc3cc(CCc3nc4ccccc4n3C)n2n1	23%		28%	16%	55%	170 nM	27%			13%	21%	93%	67%	43%
Cc1cc2c3ccccc3cc(CCc3nc4ccccc4n3C)n2n1	11%	1.1	-7%	15%	8%	1000 nM	11%	77%	12%	36%	10%		20%	

Now from value to molecule:

inhibition [1]	Papp A-B [2]	inhibition [3]	inhibition [4]	inhibition [5]	IC50 [6]	inhibition [7]	inhibition [8]	inhibition [9]	inhibition [10]	inhibition [11]	inhibition [12]	inhibition [13]	inhibition [14]	Structure (SMILES)
38%		15%	5%	28%	40 nM	18%			16%	5%	102%	35%	34%	Cc1cc2c3cccnc3cc(CCc3nc(-c4ccccc4)cn3C)n2n1
45%			13%	44%	220 nM	-4%			46%	20%	88%	13%	7%	CCOC(=O)c1cc2c3cccnc3cc(CCc3nc(-c4ccccc4)cn3C)n2n1
44%	3.1	-3%	28%	13%	190 nM	41%	101%	25%	31%	8%		33%		Cn1cc(-c2ccccc2)nc1CCc1cc2ncccc2c2cc(C(F)(F)F)nn12
25%		11%	13%	20%	55 nM	41%			25%	53%	100%	15%	7%	Cc1cc2c3cnccc3cc(CCc3nc(-c4ccccc4)cn3C)n2n1
58%	17.8	7%	51%	69%	42 nM	47%	106%	70%	29%	15%		38%		COCc1cc2c3cccnc3cc(CCc3nc(-c4ccccc4)cn3C)n2n1
